Results reported in the RNAGym collection of RNA variant scans (doi:10.1126/science.aae0568).
Variants at the floor of the assay were thinned out.

B1: tRNA (parent)
chain: GUUCCGUUGGCGUAAUGGUAACGCGUCUCCCUCCUAAGGAGAAGACUGCGGGUUCGAGUCCCGUACGGAACG

Variants of: B1
Experiment: yeast fitness relative to wild type (ratio to wild type); higher = fitter; tRNA-Arg(CCU), competitive growth, 37 C, YPD
Summary of the method: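 Variants of the tRNA-Arg(CCU) gene, chemically synthesised with a 3% per-site mutation rate at 69 sites, were placed at the native genomic locus in Saccharomyces cerevisiae. The pooled strains were competed in YPD at 37°C for 24 hours in six parallel replicates. Gene amplicons from the start population and from each end population were read by 100-nucleotide paired-end sequencing. Darwinian fitness relative to wild type came from changes in genotype frequencies; genotypes needed ≥ 100 starting reads, and estimates < 0.5 were set to 0.5.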

Variant | yeast fitness
GAUCCGUUGGCGUAAUGGUAACGCGUCUCCCUCCUAAGGAGAAGACUGCCGGUUCAGGUCCCGUACGGAACG [U2A G50C G56A A57G] | ≤ 0.5
GCUCCGUUGGCGUAUUGGUAACGCGUCUCCCUCCUAAGGAGAAGACUGCGGGUUCGAGUCCCGUACGGAACG [U2C A15U] | 0.653
GAUCCGUAGGGGUAAUGGUAACGCGUCUCGCUCCUAAGGAGAAGACUACGGGUUCGAGUCCCGUACGGAACG [U2A U8A C11G C30G G48A] | ≤ 0.5
GAUCCGUUGGCGUAAUGGUAACGCGUCUCCCUCCUAAGGAGAAGACUGCGGGUUCGAGACCCGUACGGAACG [U2A U59A] | 0.917
GAUCCGUUGGCGUAAUGGUAACGCGUCUCCCUCCUAAGGAGAAGACUGCAGGUUCGAGUCCCGUACGGAACG [U2A G50A] | 0.858
GAUCCGUUGGCGGAAUGGUAACGCGUCUCCCUCCUAAGGCCAAGACUGCGGGUUCGGGUCCCCUUCGGAACG [U2A U13G A40C G41C A57G G63C A65U] | ≤ 0.5
GCUCCGUUGGCGUAAUGGUUACGCGUCUCCCUCCUAAGGUGAAGACUGCGGGUUCGAGUCCCGUACGGAACG [U2C A20U A40U] | 0.52
GAUCCGUAGGCAUAAUGGUAACGCGUCUCUCUCCUAAGGAGAAGACUGCGGGUUCGAGUCCCGUACGGAACG [U2A U8A G12A C30U] | ≤ 0.5
GCUCCGUUGGCGUAGUGGUAACGCGUCUCCCUCCUAACGAGAAGACUGCGGGUUCGAGUCCCGAACGACACG [U2C A15G G38C U64A G68A A69C] | ≤ 0.5
GCUCCGUUGGCGUAAUGGUAACGCGUCUCCCUCCUAAGGCGAAGACUGCAGGUUCGAGUCCCGUAUGGAACG [U2C A40C G50A C66U] | ≤ 0.5
GCUCCGUUGGCGUGAUGAUAACGCGUCUCCCUCCUAAGGAGAAGACUGCGGGUUCGAGUCCCGUACGGACCG [U2C A14G G18A A70C] | ≤ 0.5
GAUCCGAUGGCGUAUUGGUAACGCGUCUCCCUCCUAAGGAGAAGACUGCGGGUUCGAGUCCCGUACGGAACG [U2A U7A A15U] | ≤ 0.5
GCUCCGUUGGCGUAAUGGUAACGCGUCUCCCUCCUAAGGAGAAGACUGCGGGUUCGAGUCCCGUGCGGAACG [U2C A65G] | 0.867
GAUCCGUUGGCGUAACGGUAACGCGUCUCACUCCUAAGGAGAAGACUGCGGGUUCGAGUCCCGUUCGGAACG [U2A U16C C30A A65U] | ≤ 0.5
GAUCCGUAGGCGUAAUGGUAACGUGUCUCCCUCCUAAGGAGAAGACUGCGGGUUCGAGUCCCGUACGGAACG [U2A U8A C24U] | ≤ 0.5
GCUACGUUGGCGUAAUGGUAACGCGUCUCCCUCAUAAGGAGAGGACUGCGGCUUCGAGUCACGUACGGAACG [U2C C4A C34A A43G G52C C61A] | ≤ 0.5
GAUCCGUUGGCGUAAUGGUAACGCGUCUCCCUCCCAACGAGAAGACGGCGGGUUCGAGUCCCGUACGGAACG [U2A U35C G38C U47G] | ≤ 0.5
GCUGCGUUGGCGUAAUGGUAAUGCGUCUCACUCCUAAGGAGAAGACUGCGGGUUCGAGUCCCGUUCGGAACG [U2C C4G C22U C30A A65U] | ≤ 0.5
GAUCCGGUGGCGUAAUGGUAACGCGUCUCCCUCCUAAGGAGAAGACUGCGGGUUCGAGUCCCGUACGGAACG [U2A U7G] | 0.847

Variant | yeast fitness
GAUCCGUUGGCGCAAUGGUAACGCGUCUCCCUCCUAAAGAGAAGACUGCGGGUUCGAGUCCCGUACGGAACG [U2A U13C G38A] | ≤ 0.5
GAUCCGUCGGCGUAAUGGUAACGCGUCUCCCUCCUAAGGAGAAGACAGCGGGUUCGAGUCCCGUACGCAACG [U2A U8C U47A G68C] | ≤ 0.5
GAUCCGUUGGCGUAAUGGUAACGCGUCUCCCCCCCGAGGAGAAGACUGCGGGUUCGAGUCCCGUACGGAACG [U2A U32C U35C A36G] | ≤ 0.5
GCUCCGUUGGCGUAAUGGUAACGCGUCUCCCUCCUAAGGGGAAGACUGCGGGUUCGAGUCCCGUACGGAACG [U2C A40G] | 0.984
GAUCCGUCGGCAUAAUGGUAACGCGUCUCCCUCCUAAGGAGUAGACUGCGGGUUCGAGUCCCGUACGGAACG [U2A U8C G12A A42U] | ≤ 0.5
GAACCGUUGGCGUAACGGUAACGUGUCUCCCUCCUAAGGAGAAGACUGCGGGUUCGAGUCCUGUACGGAACG [U2A U3A U16C C24U C62U] | 0.629
GAUCCGUUGGCGUAAUGGUAACGCGUCUCCCACCUAAGGAGAAGACUGCGGGUUCGAGUCCCGAUCGGAACG [U2A U32A U64A A65U] | 0.581
GCUCCGUUGGCGUAGUGGUAACGCGUCUCCCUCCUAAGGAGAAGACUGCGGGUUCGAGUCUCGUACGGAACG [U2C A15G C61U] | ≤ 0.5
GCUCCGUUGGCGUAAUGGUACCGCGUCUCCCUCCUAAAGAGAAGACUGCGGGUUCGAGUCCCGUACGGAACG [U2C A21C G38A] | 0.594
GAUCCGUUGGCGUAAGGGUAACGCGUCUCCCUCCUAAGGAGAAGACUGCGGGUUCGAGUCCCGUAUGGAACG [U2A U16G C66U] | 0.806
GAUCCGUGGGCGUAAUGGUAAUGCGUCUCCCCGCUAAAGAGAAGACUGCGGGUUCGAGUCCCGUACGGAACG [U2A U8G C22U U32C C33G G38A] | ≤ 0.5
GAUCCGUUGGCGUAAUGGUAACGCGUCCCCCUCCUAAGGACAAGACUGCGGGUUCGAGUCCCGUAAGGAACG [U2A U28C G41C C66A] | ≤ 0.5
GCUCCGUUGGCGUAAUGGUAACGCGUCUCCCUCCUAUGGCGAAGACUGCGGGUUCGAGUCCCGUACGGAACG [U2C A37U A40C] | 0.633
GAUCCGUUGGCGUAAGGGUAACGCGUCUCCCUCCUAAGGAGAAGACUGGGGGUUCGAGUCCCGUACGGAACG [U2A U16G C49G] | 0.705
GCUCCGUUGGCGUAAUGGUAGCGCGUCUCCCUGCUAAGGAGAAGACUGCGGGUUCGAGUCCCGUACGGAACG [U2C A21G C33G] | ≤ 0.5
GCUCCGUUGGCGUGAUGGUAACGCGUCUCCCUCCUCAGGAGAAGACAGCGGGUUCGAGUCACGUACGGAACG [U2C A14G A36C U47A C61A] | ≤ 0.5
GAUCCGUUGGCGUAAUGGUAACGCGUCUCCCACCUAUGGAGAGGACUGCGGGUUCGAGUCCCGUACGGAACG [U2A U32A A37U A43G] | ≤ 0.5
GAUCCGUCGGCGCAAUGGUAACGCGUCUCCCUCCUAAGGAGCAGACUGCGGGUUCGAGUCCCGUACGGAACG [U2A U8C U13C A42C] | ≤ 0.5
GCUCCGUUGGCGUCAUGGUAACGCGUCUCCCUCCUAAGGAGACGACUGCGGGUUCGAGUCCCGUACGGAACG [U2C A14C A43C] | ≤ 0.5
